ChEMBL document CHEMBL3286320, “Design, Synthesis, and Optimization of Balanced Dual NK1/NK3 Receptor Antagonists” (ACS Med Chem Lett, 2014)
pKi: −log10 of the molar value. Values belong to the compound of their own block, whether it stands above or below them.

Experiments:
Neuromedin-K receptor = molecular target: T1, Neuromedin-K receptor (Homo sapiens, UniProt P29371); assay: Displacement of [3H]-SR142801 from human NK3 receptor expressed in recombinant CHO cells; type: cell-based
T1 sequence (P29371 whole entry): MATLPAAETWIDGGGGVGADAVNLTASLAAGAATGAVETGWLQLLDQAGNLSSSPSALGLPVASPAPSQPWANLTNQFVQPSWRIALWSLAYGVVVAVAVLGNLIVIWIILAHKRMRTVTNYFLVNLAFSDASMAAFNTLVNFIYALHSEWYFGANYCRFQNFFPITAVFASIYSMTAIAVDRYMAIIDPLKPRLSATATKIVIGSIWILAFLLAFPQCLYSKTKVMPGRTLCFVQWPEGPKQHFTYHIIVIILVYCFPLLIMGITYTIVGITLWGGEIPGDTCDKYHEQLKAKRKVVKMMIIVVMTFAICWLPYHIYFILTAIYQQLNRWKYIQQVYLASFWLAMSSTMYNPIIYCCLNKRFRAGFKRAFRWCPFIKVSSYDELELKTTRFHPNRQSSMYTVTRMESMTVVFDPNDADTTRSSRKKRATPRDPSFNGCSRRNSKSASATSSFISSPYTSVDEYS
Method in brief: (§1)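 Radioligand binding on membranes: NK1 on membranes from U-373MG cells, which express the receptor endogenously; NK3 on membranes from CHO cells stably expressing the recombinant human receptor.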

Substance-P receptor = Substance-P receptor (Homo sapiens, UniProt P25103); assay: Displacement of [125I]-Bolton Hunter-substance P from human NK1 receptor expressed in human U373MG cells; type: cell-based, U-373MG ATCC; method in brief: as §1
Sequence of Substance-P receptor (P25103 whole entry): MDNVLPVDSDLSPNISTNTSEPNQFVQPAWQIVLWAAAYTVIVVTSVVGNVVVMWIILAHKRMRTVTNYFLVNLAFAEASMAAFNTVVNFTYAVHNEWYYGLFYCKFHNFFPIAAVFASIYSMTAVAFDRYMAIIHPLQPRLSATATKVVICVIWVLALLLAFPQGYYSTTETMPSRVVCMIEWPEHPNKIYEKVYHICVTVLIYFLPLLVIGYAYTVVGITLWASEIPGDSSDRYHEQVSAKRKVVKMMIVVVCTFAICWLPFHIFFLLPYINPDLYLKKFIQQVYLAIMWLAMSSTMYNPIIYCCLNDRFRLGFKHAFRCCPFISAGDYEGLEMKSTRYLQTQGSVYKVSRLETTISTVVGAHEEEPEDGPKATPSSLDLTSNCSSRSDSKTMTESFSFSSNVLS

Structure (SMILES): CN(C)CCNC(=O)[C@@H](Cc1ccccc1)NC(=O)[C@](C)(CCN1CCC2(CC1)OC(=O)N(C)c1ccc(F)cc12)c1ccc(Cl)c(Cl)c1
pKi (Neuromedin-K receptor): 7.50
pKi (Substance-P receptor): 7.40

Structure (SMILES): CN1C(=O)OC2(CCN(CCC[C@@H](C(=O)N(C)[C@@H](Cc3ccccc3)C(=O)NCCN)c3ccc(Cl)c(Cl)c3)CC2)c2cc(F)ccc21
pKi (Neuromedin-K receptor): 5.40
pKi (Substance-P receptor): 7.30

Structure (SMILES): CN1C(=O)OC2(CCN(CCC[C@H](C(=O)N(C)[C@@H](Cc3ccccc3)C(=O)NCCN)c3ccc(Cl)c(Cl)c3)CC2)c2cc(F)ccc21
pKi (Neuromedin-K receptor): 5.20
pKi (Substance-P receptor): 6.40

Structure (SMILES): CN1C(=O)OC2(CCN(CCC[C@@](C)(C(=O)N[C@H](C(=O)NCCN)c3ccccc3)c3ccc(Cl)c(Cl)c3)CC2)c2cc(F)ccc21
pKi (Neuromedin-K receptor): 6.10
pKi (Substance-P receptor): 6.50

Structure (SMILES): CN(C)CCNC(=O)[C@@H](Cc1ccccc1)NC(=O)[C@](C)(CCCN1CCC2(CC1)OC(=O)N(C)c1ccc(F)cc12)c1ccc(Cl)c(Cl)c1
pKi (Neuromedin-K receptor): 6.00
pKi (Substance-P receptor): 7.70

Structure (SMILES): CN1C(=O)OC2(CCN(CCC[C@@](C)(C(=O)N[C@H](Cc3ccccc3)C(=O)NCCO)c3ccc(Cl)c(Cl)c3)CC2)c2cc(F)ccc21
pKi (Neuromedin-K receptor): 6.90
pKi (Substance-P receptor): 7.80

Structure (SMILES): CN1C(=O)OC2(CCN(CC[C@@](C)(C(=O)N(C)[C@H](Cc3ccccc3)C(=O)NCCCN)c3ccc(Cl)c(Cl)c3)CC2)c2cc(F)ccc21
pKi (Neuromedin-K receptor): 7.60
pKi (Substance-P receptor): 8.40

Structure (SMILES): CN1C(=O)OC2(CCN(CC[C@@H](C(=O)N(C)[C@H](C(=O)NCCN)c3ccccc3)c3ccc(Cl)c(Cl)c3)CC2)c2cc(F)ccc21 (racemic)
pKi (Neuromedin-K receptor): 5.60
pKi (Substance-P receptor): 6.20

Further lines, results first:

pKi (Neuromedin-K receptor): 5.90
pKi (Substance-P receptor): 6.70
Structure (SMILES): CN1C(=O)OC2(CCN(CC[C@H](C(=O)N(C)[C@@H](Cc3ccccc3)C(=O)NCCN)c3ccc(Cl)c(Cl)c3)CC2)c2cc(F)ccc21

pKi (Neuromedin-K receptor): 7.20
pKi (Substance-P receptor): 6.90
Structure (SMILES): CN1C(=O)OC2(CCN(CC[C@@](C)(C(=O)N[C@@H](Cc3ccccc3)C(=O)NCCN)c3ccc(Cl)c(Cl)c3)CC2)c2cc(F)ccc21

pKi (Neuromedin-K receptor): 5.00
pKi (Substance-P receptor): 6.40
Structure (SMILES): CN1C(=O)OC2(CCN(CC[C@](C)(C(=O)N[C@@H](Cc3ccccc3)C(=O)NCCN)c3ccc(Cl)c(Cl)c3)CC2)c2cc(F)ccc21

pKi (Neuromedin-K receptor): 5.70
pKi (Substance-P receptor): 6.20
Structure (SMILES): CN1C(=O)OC2(CCN(CC[C@](C)(C(=O)N[C@H](Cc3ccccc3)C(=O)NCCN)c3ccc(Cl)c(Cl)c3)CC2)c2cc(F)ccc21

pKi (Neuromedin-K receptor): 7.30
pKi (Substance-P receptor): 7.70
Structure (SMILES): CN1C(=O)OC2(CCN(CC[C@@](C)(C(=O)N[C@H](Cc3ccccc3)C(=O)NCCN)c3ccc(Cl)c(Cl)c3)CC2)c2cc(F)ccc21

pKi (Neuromedin-K receptor): 5.80
pKi (Substance-P receptor): 7.20
Structure (SMILES): CN1C(=O)OC2(CCN(CCC[C@@](C)(C(=O)N[C@H](Cc3ccccc3)C(=O)NCCN)c3ccc(Cl)c(Cl)c3)CC2)c2cc(F)ccc21

pKi (Neuromedin-K receptor): 7.40
pKi (Substance-P receptor): 6.60
Structure (SMILES): CN1C(=O)OC2(CCN(CC[C@@](C)(C(=O)N[C@H](C(=O)NCCN)c3ccccc3)c3ccc(Cl)c(Cl)c3)CC2)c2cc(F)ccc21

pKi (Neuromedin-K receptor): 7.70
pKi (Substance-P receptor): 7.80
Structure (SMILES): CNCCNC(=O)[C@@H](Cc1ccccc1)NC(=O)[C@](C)(CCN1CCC2(CC1)OC(=O)N(C)c1ccc(F)cc12)c1ccc(Cl)c(Cl)c1

pKi (Neuromedin-K receptor): 8.60
pKi (Substance-P receptor): 7.50
Structure (SMILES): CN1C(=O)OC2(CCN(CC[C@@](C)(C(=O)N[C@H](Cc3ccccc3)C(=O)NCCO)c3ccc(Cl)c(Cl)c3)CC2)c2cc(F)ccc21

pKi (Neuromedin-K receptor): 8.10
pKi (Substance-P receptor): 8.60
Structure (SMILES): CN1C(=O)OC2(CCN(CC[C@@](C)(C(=O)N(C)[C@H](Cc3ccccc3)C(=O)NCCN)c3ccc(Cl)c(Cl)c3)CC2)c2cc(F)ccc21

pKi (Neuromedin-K receptor): 5.80
pKi (Substance-P receptor): 6.90
Structure (SMILES): CN1C(=O)OC2(CCN(CC[C@@H](C(=O)N(C)[C@@H](Cc3ccccc3)C(=O)NCCN)c3ccc(Cl)c(Cl)c3)CC2)c2cc(F)ccc21 (mixture of isomers)
